The source of these data is PubChem BioAssay.

Activity calls are given as the source filed them.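 The calls were made as follows, unless noted: active = fluorescence slope higher than the sample average by over 3 SD (cut at about -0.22 in these data, passing the limit was not always enough); inactive = the rest.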

In general, inhibition refers to the relative decrease from the control value, in per cent.

Assay [1] in a line: inhibitors of TNFa-induced NFkB p65 translocation, primary screen, imaging, HUVEC, MLSMR starter and 10KST1 sets (AID 438;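 active = inhibition above 20% together with a positive visual image hit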;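 also: compound added about 3h40 before a 20 min TNFalpha stimulation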;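 as to inhibition: signal is the nuclear over cytoplasmic p65 intensity ratio per well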). The settings on record: HUVEC TNFa-induced p65 nuclear translocation; cell count: measured here: nuclei count (cytotoxicity indicator), at 2.08 µM; inhibition: at 2 µM, stronger effect = higher value, 0% TNFa-plus-vehicle, 100% no-TNFa wells.
Assay [2] can be described thus: reduction of polyQ htt aggregates in cells – imaging, exon1htt(103Q)mCFP cells, high-content imaging, primary screen (AID 483;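 active = visual image review flags a hit and inhibition of aggregation exceeds 20%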;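 also: compound exposure lasted 3 days before fixation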;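 as to nuclei count: percent of the per-plate median nuclei count of sample wells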). As to conditions: exon1htt(103Q)mCFP cell line, aggregate imaging, at 2 µM; inhibition of aggregation: stronger effect = higher value; nuclei count: measured here: cell count, toxicity.
Assay [3] can be described thus: endothelial E-selectin expression blockers – imaging, HUVEC, immunofluorescence, MLSMR starter and 10KST1 sets, primary screen (AID 487;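 active = visually confirmed hit in the image check and inhibition above 20%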;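 as to inhibition: signal is fraction of cell area covered by stained E-selectin grains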;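 as to nuclei count: 100% = median nuclei count of all wells on the same plate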). The settings on record: HUVEC TNFalpha-induced E-selectin immunofluorescence imaging, at 2 µM; inhibition: stronger effect = higher value; nuclei count: measured here: cell number, toxicity.
Assay [4] has as its target Voltage-gated potassium channel subunit beta-2 (Rattus norvegicus) (UniProt P62483). Nature of the assay: inhibitors of rat Kvbeta2 reductase activity – biochemical, NADPH fluorescence, primary screen (AID 622).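 Also: slope of raw intensity against log time taken from 70 to 1610 s.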 The settings on record: recombinant KvBeta, 4-cyanobenzaldehyde reduction, at 10 µM, stronger effect = higher value.
For assay [5] the target is unchanged. Put plainly: enhancers of rat Kvbeta2 NADPH turnover – biochemical, NADPH fluorescence, primary screen (AID 623;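 active = NADPH fluorescence slope more negative than the mean of all samples by about 3 SD, 99.7% confidence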;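 also: fluorescence intensity change per second fitted from 20 to 320 s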). As to conditions: Recombinant KvBeta, NADPH fluorescence decrease slope, 10 min; at 10 µM; stronger effect = lower value.
In assay [6] the target is Alpha-2C adrenergic receptor (Homo sapiens) (UniProt P18825). Put plainly: compounds altering alpha2C-coupled GIRK flux – cell-based, HEK293 alpha2C/GIRK1/2, thallium flux, primary screen (AID 624;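 active = fluorescence slope after compound addition differing from the mean of all screened samples at 99.7% confidence, in either direction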;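 also: slope of fluorescence ratio to pre-addition baseline per second over 15 to 24 s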). As to conditions: thallium flux BTC fluorescence, at 10 µM, actives lie on both sides.
Alpha-2C adrenergic receptor (Homo sapiens), sequence (P18825 whole entry, looked up): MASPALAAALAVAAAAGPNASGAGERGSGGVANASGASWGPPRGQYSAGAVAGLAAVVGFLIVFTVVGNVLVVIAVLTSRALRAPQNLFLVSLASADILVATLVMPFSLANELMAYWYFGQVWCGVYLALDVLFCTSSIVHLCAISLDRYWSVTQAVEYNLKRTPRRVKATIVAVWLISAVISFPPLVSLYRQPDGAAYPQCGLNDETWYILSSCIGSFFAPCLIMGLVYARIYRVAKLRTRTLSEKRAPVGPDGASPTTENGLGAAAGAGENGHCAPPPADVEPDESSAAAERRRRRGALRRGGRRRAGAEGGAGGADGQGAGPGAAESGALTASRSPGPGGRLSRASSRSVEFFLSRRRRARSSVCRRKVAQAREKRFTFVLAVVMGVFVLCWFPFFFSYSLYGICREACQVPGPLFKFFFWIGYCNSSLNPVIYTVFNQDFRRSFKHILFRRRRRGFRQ
Assay [7] can be described thus: inhibitors of larval lipid processing in zebrafish, primary screen, whole organism, PED6 fluorescence, gall bladder and intestine (AID 686;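 active = a full or partial loss of lipid-probe fluorescence in the fish gall bladder, intestine or both, judged by eye; inactive = no fluorescence loss, or compound toxic to the fish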;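 also: larvae 5 to 7 days old with five fish per well; signal comes from phospholipase A2 cleavage of quenched PED6 carried via bile; overnight exposure to compound and PED6 before scoring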). As to conditions: Zebrafish larvae PED6 lipid processing, fluorescence scoring; screened at 20 µM (by protocol). An outline of the steps:
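system = live zebrafish larvae aged 5-7 days, whole organism | probe or stimulus = ingested quenched lipid PED6 at 100 nM | doses = 20 µM single dose | timing = overnight exposure | detection = fluorescence microscopy with visual scoring of gall bladder and intestine | read-out = visual per-well fluorescence inhibition score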

A short description of assay [8]: blockers of RIG-like receptor reporter activation – cell-based, Sendai virus stimulus, luciferase, 10K MLSCN set, TLR/RLR signaling modifier project, primary screen (AID 602276;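 active = inhibition at or above 50% at 10 µM; inactive = inhibition below 50%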;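 also: firefly luciferase from ISG56 promoter only with Renilla not read in this screen; 0% = Sendai virus plus DMSO and 100% = medium plus DMSO without virus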). The settings on record: HEK293 RL24 IRF3 luciferase reporter, at 10 µM, stronger effect = higher value. (Reporter assays use an easily measured gene product as a stand-in for the process of interest.)

Assay [9] in a line: TLR3 IRF3 reporter activation blockers – cell-based, poly I:C stimulus, luciferase, 10K MLSCN set, primary screen (AID 602277;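 active = inhibition of the reporter signal at or above 50%; inactive = inhibition below 50%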). The settings on record: HEK293-TLR3 RL24 IRF3 luciferase reporter, at 10 µM, stronger effect = higher value.

Voltage-gated potassium channel subunit beta-2 (Rattus norvegicus), sequence (P62483 whole entry, looked up): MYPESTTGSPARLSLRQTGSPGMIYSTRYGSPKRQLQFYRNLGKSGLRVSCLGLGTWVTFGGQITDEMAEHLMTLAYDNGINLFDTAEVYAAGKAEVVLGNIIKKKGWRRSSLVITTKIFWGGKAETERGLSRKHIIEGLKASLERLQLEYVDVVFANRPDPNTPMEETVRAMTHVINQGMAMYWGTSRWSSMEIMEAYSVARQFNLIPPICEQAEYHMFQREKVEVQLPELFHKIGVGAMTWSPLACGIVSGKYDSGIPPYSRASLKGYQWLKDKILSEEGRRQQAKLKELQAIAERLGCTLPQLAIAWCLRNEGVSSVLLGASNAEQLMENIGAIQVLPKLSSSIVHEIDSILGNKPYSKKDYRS

Take `O=C(O)CCc1ccc(-c2ccc(F)cc2)n1CCC(=O)O`: the cell count in assay [1] was determined as 422. For the same molecule, the inhibition in [1] was 1.8% (inactive); in assay [3], -140% (inactive); in assay [8], 15.3% (inactive); in assay [9], 19.9% (inactive). Moreover, the inhibition of aggregation in assay [2] was -12.9% (inactive). For the same molecule, the nuclei count in assay [2] worked out at 118%; in assay [3], 120%. In assay [4], the fluorescence slope was -0.427 (inactive). For the same molecule, the NADPH fluorescence slope in assay [5] was -5.7e-05 (inactive). For the same molecule, the slope in assay [6] is 0.00497 (inactive). Besides, the outcome in [7] was “inactive; toxic”.

On to `CNC(=O)OC(C)CNS(=O)(=O)c1ccc(C)cc1` (stereo not drawn), for which, in assay [1], the cell count was 441. For the same molecule, the inhibition in assay [1] was 9.8% (inactive); in assay [3], -36.3% (inactive); in assay [8], 19.5% (inactive); in assay [9] it was 17.5% (inactive). Besides, the inhibition of aggregation in [2] was 5.2% (inactive). Further, the figures for the nuclei count in [2] and in [3] were 103% and 118%, respectively. Moreover, the fluorescence slope in [4] was -0.433 (inactive). Further, the NADPH fluorescence slope in assay [5] is -4.1e-05 (inactive). Also, the slope in [6] is 0.00412 (inactive). Moreover, the call in [7] was inactive.

As for `Cc1nc(C)n(C(C)CC(=O)O)n1` (stereo not drawn), the cell count in assay [1] worked out at 635. For the same molecule, the inhibition in assay [1] was 0.7% (inactive); in assay [3] it was -147% (inactive); in assay [8] it was 5.03% (inactive); in assay [9], 7.13% (inactive). Further, the inhibition of aggregation in assay [2] was 53.1% (active). Besides, the nuclei count in assay [2] came out at 90.8%; in assay [3] it was 115%. The fluorescence slope in [4] was -0.386 (inactive). Moreover, in [5], the NADPH fluorescence slope was -4.4e-05 (inactive). In addition, the slope in [6] is 0.00496 (inactive). In assay [7], the molecule was called inactive.

Turning to `COc1cc(C(=O)Nc2cc(-c3ccccc3)[nH]n2)cc(OC)c1OC`, the cell count in assay [1] was determined as 456. For the same molecule, the inhibition is -6.3% (inactive) in assay [1], -41% (inactive) in assay [3], 22.1% (inactive) in [8] and 33.8% (inactive) in assay [9]. Besides, the inhibition of aggregation in assay [2] is 15.9% (inactive). In addition, the nuclei count in assay [2] stood at 94.3%; in [3], 114%. In assay [4], the fluorescence slope is -0.385 (inactive). The NADPH fluorescence slope in assay [5] was -4.1e-05 (inactive). In addition, the slope in assay [6] is 0.00552 (inactive). In addition, the molecule was called inactive in [7].

With `Cc1cccc(C(=O)O)c1NC(=O)c1ccc(F)cc1`, in assay [1], the cell count was 343. In addition, the inhibition was 0.2% (inactive) in assay [1], 21.9% (inactive) in [3], -3.9% (inactive) in assay [8] and 2.7% (inactive) in assay [9]. Also, in assay [2], the inhibition of aggregation was -4.7% (inactive). Besides, the nuclei count in assay [2] was determined as 99.9%; in assay [3] it was 97.3%. For the same molecule, the fluorescence slope in assay [4] is -0.333 (inactive). In assay [5], the NADPH fluorescence slope was -1.3e-05 (inactive). Besides, in [6], the slope is 0.00577 (inactive). Besides, the result in [7] was inactive.

Turning to `Cc1occc1C(=O)Nc1ccc(S(=O)(=O)N2CCN(C)CC2)cc1`, in assay [1], the cell count was 318. The inhibition in assay [1] is 1% (inactive); in assay [3], -42.1% (inactive); in [8], 15.9% (inactive); in assay [9], 16.1% (inactive). Also, the inhibition of aggregation in [2] was -23.8% (inactive). The figures for the nuclei count in [2] and in [3] were 95.5% and 107%, respectively. Moreover, the fluorescence slope in assay [4] was -0.44 (inactive). Besides, in assay [5], the NADPH fluorescence slope is -1.3e-05 (inactive). Besides, in assay [6], the slope was 0.00548 (inactive). Also, in [7], the molecule was called inactive.

For the molecule `O=C(NCc1cccnc1)c1cccc(C(F)(F)F)c1`, the cell count in [1] stood at 355. Also, the inhibition in assay [1] is 5.2% (inactive); in assay [3] it was 4.9% (inactive); in assay [8], 11.3% (inactive); in assay [9], 20.1% (inactive). In addition, the inhibition of aggregation in assay [2] is 1.3% (inactive). The nuclei count in assay [2] was found to be 111%; in [3], 103%. Also, the fluorescence slope in [4] was -0.452 (inactive). The NADPH fluorescence slope in assay [5] is -2.9e-05 (inactive). Further, the slope in assay [6] was 0.00523 (inactive). In addition, the call in assay [7] was inactive.

In the case of `CCn1nnnc1SCC(=O)N1c2ccccc2CCc2ccccc21`, the cell count in assay [1] was found to be 568. Besides, the inhibition is -4.6% (inactive) in [1], -32.7% (inactive) in assay [3], 1.39% (inactive) in [8] and 1.68% (inactive) in assay [9]. Besides, in [2], the inhibition of aggregation was 2% (inactive). For the same molecule, the nuclei count in assay [2] was found to be 96.3%; in assay [3], 117%. The fluorescence slope in [4] is -0.377 (inactive). Also, the NADPH fluorescence slope in assay [5] is -5.8e-05 (inactive). Moreover, in assay [6], the slope is 0.00737 (inactive). Besides, in assay [7], the outcome was inactive.

In the case of `CNC(=O)CSc1nc2c(c(=O)n(C)c(=O)n2C)n1Cc1ccc(C)cc1`, the cell count in assay [1] is 346. In addition, the inhibition was 4% (inactive) in [1], -12.3% (inactive) in assay [3], 6.2% (inactive) in [8] and 24.5% (inactive) in assay [9]. Besides, the inhibition of aggregation in assay [2] was 15.9% (inactive). In addition, the nuclei count in assay [2] came to 80.4%; in assay [3], 88.8%. In addition, in [4], the fluorescence slope is -0.37 (inactive). The NADPH fluorescence slope in assay [5] was -5.6e-05 (inactive). Also, the slope in assay [6] was 0.00619 (inactive). Further, in assay [7], the molecule was classed as inactive.

Take `O=c1c2[nH]c3ccc(Cl)cc3c2ncn1Cc1ccccn1`: the cell count in assay [1] came out at 302. In addition, the inhibition in assay [1] was -3.6% (inactive); in assay [3], -31.6% (inactive); in [8], -2.53% (inactive); in [9], 5.03% (inactive). Moreover, the inhibition of aggregation in assay [2] is -30.4% (inactive). Also, the nuclei count in assay [2] stood at 83.4%; in [3] it was 107%. Further, in [4], the fluorescence slope is -0.392 (inactive). In assay [5], the NADPH fluorescence slope is -4.3e-05 (inactive). Also, in assay [6], the slope is 0.00522 (inactive). Besides, in [7], the outcome was inactive.

As for `Cc1nonc1NC(=O)c1ccccc1Br`, the cell count in assay [1] is 620. For the same molecule, the inhibition is 9.6% (inactive) in [1], 52.4% (inactive) in assay [3], 12% (inactive) in assay [8] and 22.4% (inactive) in [9]. Also, the inhibition of aggregation in assay [2] is 28.1% (inactive). Moreover, the nuclei count was 96.4% in [2] and 60% in [3]. Also, in assay [4], the fluorescence slope is -0.346 (inactive). The NADPH fluorescence slope in [5] was -5.8e-05 (inactive). Also, the slope in [6] was 0.00524 (inactive). Further, in [7], the molecule was called inactive.

For `Cc1nnc(SCC(=O)NCc2ccc3c(c2)OCO3)s1`, the cell count in [1] was found to be 418. Moreover, the inhibition in [1] is 3.1% (inactive); in assay [3] it was -57% (inactive); in assay [8], 5.5% (inactive); in assay [9], 11.6% (inactive). In assay [2], the inhibition of aggregation was -12% (inactive). In addition, the nuclei count in assay [2] stood at 101%; in [3], 106%. In assay [4], the fluorescence slope was -0.468 (inactive). Moreover, in assay [5], the NADPH fluorescence slope is -4.3e-05 (inactive). The slope in assay [6] is 0.00565 (inactive). Further, the call in [7] was inactive.

With `CCOC(=O)Cc1csc(NC(=O)c2cccc(OC)c2)n1`, the cell count in assay [1] came to 395. The inhibition in [1] was 5.8% (inactive); in [3] it was -15.2% (inactive); in assay [8], 4.13% (inactive); in [9], -6.24% (inactive). The inhibition of aggregation in assay [2] was -28.7% (inactive). In addition, the nuclei count in [2] stood at 97%; in [3], 113%. Besides, in assay [4], the fluorescence slope is -0.459 (inactive). In addition, the NADPH fluorescence slope in [5] was -3.2e-05 (inactive). For the same molecule, the slope in [6] was 0.00478 (inactive). For the same molecule, the outcome in [7] was inactive.

With `O=C(Nc1cc(C(F)(F)F)ccc1N1CCCC1)c1ccc2c(c1)OCO2`, the cell count in assay [1] amounted to 215. Further, the inhibition in assay [1] was 6.7% (inactive); in assay [3] it was -54.9% (inactive); in assay [8], 13% (inactive); in [9] it was 24.5% (inactive). Further, the inhibition of aggregation in [2] is 16.7% (inactive). Besides, the nuclei count in assay [2] came out at 84.5%; in assay [3] it was 103%. For the same molecule, the fluorescence slope in [4] was -0.461 (inactive). Also, the NADPH fluorescence slope in assay [5] is -2e-05 (inactive). In addition, in [6], the slope was 0.00354 (inactive). For the same molecule, the molecule was called inactive in [7].
